Key:
[1] = Inhibition of hedgehog signaling pathway in mouse NIH/3T3 cells by Gli1-luciferase reporter gene assay; format: cell-based; conditions: NIH3T3
[2] = Ratio of GDC-0449 IC50 to compound IC50 for hedgehog signaling pathway in mouse NIH/3T3 cells by Gli1-luciferase reporter gene assay; format: cell-based
[3] = Clearance in Sprague-Dawley rat at 1 mg/kg, iv; format: ADME, organism-based; set-up: dose 1 mg/kg, route intravenous; conditions: in vivo
Summary of the method: (§1)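 SD rats given a single 1 mg/kg iv dose in 5% DMA + 5% Tween-80. Plasma concentration–time data were analysed by a noncompartmental approach.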

[4] = Mean residence time (0 to t) in Sprague-Dawley rat at 5 mg/kg, po; format: ADME, organism-based; set-up: dose 5 mg/kg, route oral; conditions: in vivo
Summary of the method: (§2)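 SD rats dosed orally at 5 mg/kg in 0.5% HPMC + 0.3% Tween-80 (pH 2.8). Blood samples (n = 3) were centrifuged at 4000 rpm for 5 min at 4 °C. Plasma concentration–time data were analysed noncompartmentally.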

[5] = Cmax in Sprague-Dawley rat at 5 mg/kg, po; format: ADME, organism-based; set-up: dose 5 mg/kg, route oral; conditions: in vivo; summary of the method: as §2
[6] = system: Rattus norvegicus; experiment: Volume of distribution at steady state in Sprague-Dawley rat at 5 mg/kg, po; format: ADME, organism-based; set-up: dose 5 mg/kg, route oral; conditions: in vivo; summary of the method: as §2
[7] = AUC in Sprague-Dawley rat at 1 mg/kg, iv; format: ADME, organism-based; set-up: dose 1 mg/kg, route intravenous; conditions: plasma; summary of the method: as §1
[8] = Clearance in Sprague-Dawley rat at 5 mg/kg, po; format: ADME, organism-based; set-up: dose 5 mg/kg, route oral; conditions: in vivo; summary of the method: as §2
[9] = Half life in Sprague-Dawley rat at 1 mg/kg, iv; format: ADME, organism-based; set-up: dose 1 mg/kg, route intravenous; conditions: in vivo; summary of the method: as §1
[10] = AUC in Sprague-Dawley rat at 5 mg/kg, po; format: ADME, organism-based; set-up: dose 5 mg/kg, route oral; conditions: plasma; summary of the method: as §2
[11] = Cmax in Sprague-Dawley rat at 1 mg/kg, iv; format: ADME, organism-based; set-up: dose 1 mg/kg, route intravenous; conditions: in vivo; summary of the method: as §1
[12] = Half life in Sprague-Dawley rat at 5 mg/kg, po; format: ADME, organism-based; set-up: dose 5 mg/kg, route oral; conditions: in vivo; summary of the method: as §2
[13] = (§3) Mean residence time (0 to t) in Sprague-Dawley rat at 1 mg/kg, iv; format: ADME, organism-based; set-up: dose 1 mg/kg, route intravenous; conditions: Sprague-Dawley, in vivo; summary of the method: as §1
[14] = Oral bioavailability in Sprague-Dawley rat at 5 mg/kg; format: ADME, organism-based; conditions: in vivo
Summary of the method: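 Oral dosing of SD rats at 5 mg/kg in 0.5% HPMC + 0.3% Tween-80 (pH 2.8), with blood samples n = 3, alongside iv dosing at 1 mg/kg in 5% DMA + 5% Tween-80. Plasma concentration–time data were analysed noncompartmentally.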

[15] = (§4) Volume of distribution at steady state in Sprague-Dawley rat at 1 mg/kg, iv; format: ADME, organism-based; set-up: dose 1 mg/kg, route intravenous; conditions: Sprague-Dawley, in vivo, read-out: Vdss; summary of the method: as §1
[16] = system: Rattus norvegicus; experiment: as §3; format: ADME, organism-based; set-up: dose 1 mg/kg, route intravenous; conditions: in vivo; summary of the method: as §1
[17] = system: Rattus norvegicus; experiment: as §4; format: ADME, organism-based; set-up: dose 1 mg/kg, route intravenous; conditions: in vivo; summary of the method: as §1

## Cc1ccc(CN2CCNC(=O)C2)cc1NC(=O)c1ccc(Nc2ncc(C)c(-c3ccc(OC(F)(F)F)cc3)n2)cc1
[1]
  IC50: 2 nM

## Cc1ccc(CN2CCNCC2)cc1NC(=O)c1ccc(Nc2ncc(C)c(-c3ccc(OC(F)(F)F)cc3)n2)cc1
[1]
  IC50: 10.5 nM

## Cc1ccc(CN2CCCC2)cc1NC(=O)c1ccc(Nc2ncc(C)c(-c3ccc(OC(F)(F)F)cc3)n2)cc1
[1]
  IC50: 0.43 nM
[2]
  Ratio IC50: 7

## Cc1ccc(CN2C[C@@H](C)O[C@@H](C)C2)cc1NC(=O)c1ccc(Nc2ncc(C)c(-c3cnn(C)c3)n2)cc1
[1]
  IC50: 8.4 nM

## Cc1ccc(CN2CCN(C)CC2)cc1NC(=O)c1ccc(Nc2ncc(C)c(-c3cnn(C)c3)n2)cc1
[1]
  IC50: 10 nM

## Cc1ccc(CN2CCC(O)CC2)cc1NC(=O)c1ccc(Nc2ncc(C)c(-c3ccc(OC(F)(F)F)cc3)n2)cc1
[1]
  IC50: 0.44 nM

## Cc1ccc(CNC(C)(C)C)cc1NC(=O)c1ccc(Nc2ncc(C)c(-c3ccc(OC(F)(F)F)cc3)n2)cc1
[1]
  IC50: 0.9 nM

## Cc1ccc(CN2CCOCC2)cc1NC(=O)c1ccc(Nc2ncc(C)c(-c3cnn(C)c3)n2)cc1
[1]
  IC50: 1.3 nM
[3]
  clearance: 14.3 mL/min/kg
[4]
  MRT last: 2.4 h
[5]
  Cmax: 1500 ng/mL
[6]
  Vdss: 2.9 L/kg
[7]
  AUC: 1200 ng·h/mL
[8]
  CL/F: 23.9 mL/min/kg
[9]
  half-life: 0.8 h
[10]
  AUC: 3800 ng·h/mL
[11]
  Cmax: 2100 ng/mL
[12]
  half-life: 1.4 h
[13]
  MRT last: 0.81 h
[14]
  bioavailability: 63.6%
[15]
  Vd: 0.9 L/kg

## Cc1ccc(CN2CCC(N3CCCCC3)CC2)cc1NC(=O)c1ccc(Nc2ncc(C)c(-c3ccc(OC(F)(F)F)cc3)n2)cc1
[1]
  IC50: 19.5 nM

## Cc1ccc(CN2CCCc3ccccc32)cc1NC(=O)c1ccc(Nc2ncc(C)c(-c3ccc(OC(F)(F)F)cc3)n2)cc1
[1]
  IC50: 2.4 nM

## CCN(CC)Cc1ccc(C)c(NC(=O)c2ccc(Nc3ncc(C)c(-c4ccc(OC(F)(F)F)cc4)n3)cc2)c1
[1]
  IC50: 0.23 nM

## Cc1ccc(CN2CCSCC2)cc1NC(=O)c1ccc(Nc2ncc(C)c(-c3ccc(OC(F)(F)F)cc3)n2)cc1
[1]
  IC50: 0.34 nM
[2]
  Ratio IC50: 7

## Cc1ccc(CN2CCC[C@@H]2CN2CCCC2)cc1NC(=O)c1ccc(Nc2ncc(C)c(-c3ccc(OC(F)(F)F)cc3)n2)cc1
[1]
  IC50: 3.9 nM

## Cc1ccc(CN(CCO)CCO)cc1NC(=O)c1ccc(Nc2ncc(C)c(-c3ccc(OC(F)(F)F)cc3)n2)cc1
[1]
  IC50: 0.47 nM

## Cc1ccc(CN2CCCC2)cc1NC(=O)c1ccc(Nc2ncc(C)c(-c3cnn(C)c3)n2)cc1
[1]
  IC50: 9.2 nM

## Cc1ccc(CN2CCN(C(=O)C3CC3)CC2)cc1NC(=O)c1ccc(Nc2ncc(C)c(-c3ccc(OC(F)(F)F)cc3)n2)cc1
[1]
  IC50: 1.3 nM

## Cc1ccc(CN(C)CCCN(C)C)cc1NC(=O)c1ccc(Nc2ncc(C)c(-c3ccc(OC(F)(F)F)cc3)n2)cc1
[1]
  IC50: 35.3 nM

## Cc1ccc(CN2C[C@@H](C)O[C@@H](C)C2)cc1NC(=O)c1ccc(Nc2ncc(C)c(-c3ccc(OC(F)(F)F)cc3)n2)cc1
[1]
  IC50: 0.45 nM
[3]
  clearance: 24.9 mL/min/kg
[4]
  MRT last: 9.7 h
[5]
  Cmax: 94 ng/mL
[6]
  Vdss: 42.9 L/kg
[7]
  AUC: 580 ng·h/mL
[8]
  CL/F: 51.9 mL/min/kg
[9]
  half-life: 9.2 h
[10]
  AUC: 1300 ng·h/mL
[2]
  Ratio IC50: 7
[11]
  Cmax: 300 ng/mL
[12]
  half-life: 9.5 h
[13]
  MRT last: 7.4 h
[14]
  bioavailability: 44.4%
[15]
  Vd: 20 L/kg

## Cc1ccc(CN2CCOCC2)cc1NC(=O)c1ccc(Nc2ncc(C)c(-c3ccccc3)n2)cc1
[1]
  IC50: 0.68 nM
[3]
  clearance: 23.3 mL/min/kg
[7]
  AUC: 710 ng·h/mL
[9]
  half-life: 1 h
[11]
  Cmax: 840 ng/mL
[13]
  MRT last: 1.2 h
[15]
  Vd: 2.1 L/kg

## Cc1cnc(Nc2ccc(C(=O)Nc3c(C)cccc3C)cc2)nc1-c1ccc(OC(F)(F)F)cc1
[1]
  IC50: 1.3 nM
[4]
  MRT last: 5.1 h
[16]
  MRT: 4 h

## Cc1ccc(CN2CCC(O)CC2)cc1NC(=O)c1ccc(Nc2ncc(C)c(-c3cnn(C)c3)n2)cc1
[1]
  IC50: 21.2 nM

## Cc1ccc(CN2C(C)(C)CC(=O)CC2(C)C)cc1NC(=O)c1ccc(Nc2ncc(C)c(-c3ccc(OC(F)(F)F)cc3)n2)cc1
[1]
  IC50: 0.29 nM

## Cc1ccc(CN2CCN(C)CC2)cc1NC(=O)c1ccc(Nc2ncc(C)c(-c3ccncc3)n2)cc1
[1]
  IC50: 0.61 nM
[3]
  clearance: 61.5 mL/min/kg
[7]
  AUC: 270 ng·h/mL
[9]
  half-life: 1.1 h
[11]
  Cmax: 580 ng/mL
[13]
  MRT last: 0.9 h
[15]
  Vd: 5.7 L/kg

## Cc1ccc(CN2CCc3sccc3C2)cc1NC(=O)c1ccc(Nc2ncc(C)c(-c3ccc(OC(F)(F)F)cc3)n2)cc1
[1]
  IC50: 1.5 nM

## Cc1ccc(CN(C)C(C)C)cc1NC(=O)c1ccc(Nc2ncc(C)c(-c3ccc(OC(F)(F)F)cc3)n2)cc1
[1]
  IC50: 0.89 nM

## CS(=O)(=O)c1ccc(C(=O)Nc2ccc(Cl)c(-c3ccccn3)c2)c(Cl)c1 [VISMODEGIB]
[1]
  IC50: 7.2 nM
[9]
  half-life: 1.6 h

## Cc1ccc(CN2CCC(=O)CC2)cc1NC(=O)c1ccc(Nc2ncc(C)c(-c3ccc(OC(F)(F)F)cc3)n2)cc1
[1]
  IC50: 0.28 nM

## Cc1ccc(CN2CCCCC2)cc1NC(=O)c1ccc(Nc2ncc(C)c(-c3ccc(OC(F)(F)F)cc3)n2)cc1
[1]
  IC50: 1 nM
[2]
  Ratio IC50: 7

## Cc1ccc(CNCCO)cc1NC(=O)c1ccc(Nc2ncc(C)c(-c3ccc(OC(F)(F)F)cc3)n2)cc1
[1]
  IC50: 1.1 nM

## CCN1CCN(Cc2ccc(C)c(NC(=O)c3ccc(Nc4ncc(C)c(-c5ccc(OC(F)(F)F)cc5)n4)cc3)c2)CC1
[1]
  IC50: 0.77 nM

## Cc1ccc(CNC2CCCC2)cc1NC(=O)c1ccc(Nc2ncc(C)c(-c3ccc(OC(F)(F)F)cc3)n2)cc1
[1]
  IC50: 1.6 nM

## Cc1ccc(CNC(C)(C)C)cc1NC(=O)c1ccc(Nc2ncc(C)c(-c3cnn(C)c3)n2)cc1
[1]
  IC50: 18.1 nM

## Cc1ccc(CN(C)C)cc1NC(=O)c1ccc(Nc2ncc(C)c(-c3ccc(OC(F)(F)F)cc3)n2)cc1
[1]
  IC50: 0.59 nM

## Cc1ccc(CNc2ccccc2)cc1NC(=O)c1ccc(Nc2ncc(C)c(-c3ccc(OC(F)(F)F)cc3)n2)cc1
[1]
  IC50: 1.1 nM

## CCCN(C)Cc1ccc(C)c(NC(=O)c2ccc(Nc3ncc(C)c(-c4cnn(C)c4)n3)cc2)c1
[1]
  IC50: 17.5 nM

## Cc1ccc(CN(CCO)CCO)cc1NC(=O)c1ccc(Nc2ncc(C)c(-c3cnn(C)c3)n2)cc1
[1]
  IC50: 31.9 nM

## Cc1ccc(CNCCN2CCCCC2)cc1NC(=O)c1ccc(Nc2ncc(C)c(-c3ccc(OC(F)(F)F)cc3)n2)cc1
[1]
  IC50: 33.6 nM

## Cc1ccc(CN2CCN(c3ccccc3)CC2)cc1NC(=O)c1ccc(Nc2ncc(C)c(-c3ccc(OC(F)(F)F)cc3)n2)cc1
[1]
  IC50: 2 nM

## Cc1ccc(CN(C2CCCCC2)C2CCCCC2)cc1NC(=O)c1ccc(Nc2ncc(C)c(-c3ccc(OC(F)(F)F)cc3)n2)cc1
[1]
  IC50: 2.7 nM

## Cc1ccc(CN2C(C)(C)CCCC2(C)C)cc1NC(=O)c1ccc(Nc2ncc(C)c(-c3ccc(OC(F)(F)F)cc3)n2)cc1
[1]
  IC50: 0.76 nM

## CCNCc1ccc(C)c(NC(=O)c2ccc(Nc3ncc(C)c(-c4ccc(OC(F)(F)F)cc4)n3)cc2)c1
[1]
  IC50: 0.72 nM

## Cc1ccc(CNCc2ccco2)cc1NC(=O)c1ccc(Nc2ncc(C)c(-c3ccc(OC(F)(F)F)cc3)n2)cc1
[1]
  IC50: 2.5 nM

## Cc1ccc(CN2CCOCC2)cc1NC(=O)c1ccc(Nc2ncc(C)c(-c3ccc(OC(F)(F)F)cc3)n2)cc1
[1]
  IC50: 0.53 nM
[4]
  MRT last: 6.6 h
[5]
  Cmax: 280 ng/mL
[6]
  Vdss: 16.3 L/kg
[7]
  AUC: 1300 ng·h/mL
[8]
  CL/F: 32.8 mL/min/kg
[9]
  half-life: 7.2 h
[10]
  AUC: 2400 ng·h/mL
[2]
  Ratio IC50: 7
[11]
  Cmax: 1200 ng/mL
[12]
  half-life: 5.8 h
[16]
  MRT: 4.1 h
[14]
  bioavailability: 46.3%
[17]
  Vdss: 7.4 L/kg

## Cc1ccc(CN2CCCCC2)cc1NC(=O)c1ccc(Nc2ncc(C)c(-c3cnn(C)c3)n2)cc1
[1]
  IC50: 5.6 nM

## Cc1ccc(CN2CC3CCCC3C2)cc1NC(=O)c1ccc(Nc2ncc(C)c(-c3ccc(OC(F)(F)F)cc3)n2)cc1 (configuration not stated)
[1]
  IC50: 1.6 nM

## Cc1ccc(CN2CC3CCN(C)C3C2)cc1NC(=O)c1ccc(Nc2ncc(C)c(-c3ccc(OC(F)(F)F)cc3)n2)cc1 (configuration not stated)
[1]
  IC50: 10.5 nM

## CCCN(C)Cc1ccc(C)c(NC(=O)c2ccc(Nc3ncc(C)c(-c4ccc(OC(F)(F)F)cc4)n3)cc2)c1
[1]
  IC50: 0.93 nM

## Cc1ccc(CN2CCN(C)CC2)cc1NC(=O)c1ccc(Nc2ncc(C)c(-c3ccc(OC(F)(F)F)cc3)n2)cc1
[1]
  IC50: 0.45 nM

## Cc1ccc(CN(CCNC(C)C)C(C)C)cc1NC(=O)c1ccc(Nc2ncc(C)c(-c3ccc(OC(F)(F)F)cc3)n2)cc1
[1]
  IC50: 10.9 nM
